Laboratory results as given in ChEMBL document CHEMBL2040792, “New chromene scaffolds for adenosine A(2A) receptors: synthesis, pharmacology and structure-activity relationships” (Eur J Med Chem, 2012).

Legend:
[1] = target: T1, Adenosine receptor A1 (Homo sapiens) (UniProt P30542); test: Displacement of [3H]DPCPX from human adenosine A1 receptor expressed in CHO cells at 10 uM after 60 mins by beta scintillation counting; assay type: cell-based
T1 sequence (whole entry): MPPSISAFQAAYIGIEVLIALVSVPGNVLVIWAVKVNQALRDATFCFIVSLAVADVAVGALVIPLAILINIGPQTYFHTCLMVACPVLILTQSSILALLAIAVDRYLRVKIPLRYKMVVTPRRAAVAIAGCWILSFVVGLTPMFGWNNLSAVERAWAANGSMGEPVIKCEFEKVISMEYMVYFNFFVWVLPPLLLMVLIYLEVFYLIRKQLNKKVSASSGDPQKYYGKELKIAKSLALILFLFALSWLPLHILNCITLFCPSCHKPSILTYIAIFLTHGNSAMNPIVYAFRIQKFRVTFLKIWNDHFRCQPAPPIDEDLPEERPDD
Summary of the method: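 CHO-A1 membranes (15 µg protein) in Hepes/NaCl/MgCl2 buffer with adenosine deaminase, pH 7.4. Test compound at 10 µM with 2 nM [3H]DPCPX, 60 min at 25 °C, in duplicate. Nonspecific binding with 10 µM (R)-PIA. Percent inhibition read after filtration.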

[2] = target: T2, Adenosine receptor A1 (Homo sapiens, UniProt P30542); test: Displacement of [3H]DPCPX from human adenosine A1 receptor expressed in CHO cells after 60 mins by beta scintillation counting; assay type: cell-based
T2 sequence (P30542 whole entry): T1 sequence (whole entry)
Summary of the method: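 CHO-A1 membranes (15 µg protein) in 20 mM Hepes, 100 mM NaCl, 10 mM MgCl2, 2 UI/ml adenosine deaminase, pH 7.4, with 2 nM [3H]DPCPX. Nonspecific binding defined with 10 µM (R)-PIA. Incubated 60 min at 25 °C, run in duplicate, then filtered. Six concentrations tested (10 nM-100 µM); IC50 from nonlinear regression, Ki by Cheng-Prusoff.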

[3] = target: T3, Adenosine receptor A2a (Homo sapiens, UniProt P29274); test: Displacement of [3H]ZM241385 from human adenosine A2A receptor expressed in human HeLa cells at 10 uM after 30 mins by beta scintillation counting; assay type: cell-based
T3 sequence (P29274 whole entry): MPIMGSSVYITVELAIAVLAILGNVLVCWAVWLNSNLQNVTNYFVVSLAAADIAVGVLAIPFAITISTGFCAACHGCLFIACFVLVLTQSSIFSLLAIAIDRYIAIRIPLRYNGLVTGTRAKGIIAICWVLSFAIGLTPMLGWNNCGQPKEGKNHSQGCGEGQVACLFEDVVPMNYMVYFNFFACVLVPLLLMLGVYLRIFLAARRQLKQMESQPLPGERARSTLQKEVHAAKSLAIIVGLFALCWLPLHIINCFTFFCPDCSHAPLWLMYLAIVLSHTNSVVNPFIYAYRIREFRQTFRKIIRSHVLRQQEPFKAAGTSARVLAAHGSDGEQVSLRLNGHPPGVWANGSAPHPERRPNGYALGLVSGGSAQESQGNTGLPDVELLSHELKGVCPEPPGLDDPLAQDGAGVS
Summary of the method: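 Single-point screen at 10 µM on HeLa-A2A membranes (10 µg protein), Tris/EDTA/MgCl2 buffer with adenosine deaminase, pH 7.4. 3 nM [3H]ZM241385, 30 min at 25 °C, in duplicate. Nonspecific binding with 50 µM NECA. Percent inhibition.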

[4] = target: T3, Adenosine receptor A2a; test: Displacement of [3H]ZM241385 from human adenosine A2A receptor expressed in human HeLa cells after 30 mins by beta scintillation counting; assay type: cell-based
Summary of the method: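 HeLa-A2A membranes (10 µg protein) in 50 mM Tris-HCl, 1 mM EDTA, 10 mM MgCl2, 2 UI/mL adenosine deaminase, pH 7.4, with 3 nM [3H]ZM241385. Nonspecific binding with 50 µM NECA. Incubated 30 min at 25 °C, in duplicate. Six concentrations (10 nM-100 µM); IC50 by nonlinear regression, converted to Ki by Cheng-Prusoff.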

[5] = target: T4, Adenosine receptor A2b (Homo sapiens) (UniProt P29275); test: Displacement of [3H]DPCPX from human adenosine A2B receptor expressed in HEK293 cells at 10 uM after 30 mins by beta scintillation counting; assay type: cell-based
T4 sequence (whole entry): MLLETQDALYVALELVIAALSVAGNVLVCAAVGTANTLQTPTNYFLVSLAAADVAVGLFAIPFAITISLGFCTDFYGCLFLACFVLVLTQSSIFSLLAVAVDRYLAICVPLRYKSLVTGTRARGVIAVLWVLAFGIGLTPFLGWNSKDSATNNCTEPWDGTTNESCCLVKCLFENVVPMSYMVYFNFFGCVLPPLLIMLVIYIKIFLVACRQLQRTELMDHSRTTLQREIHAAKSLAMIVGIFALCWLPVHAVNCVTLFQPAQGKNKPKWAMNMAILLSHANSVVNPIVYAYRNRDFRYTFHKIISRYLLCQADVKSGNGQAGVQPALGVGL
Summary of the method: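 Percent inhibition at 10 µM in HEK-293-A2B membranes (18 µg protein), pH 6.5 Tris buffer with benzamidine, bacitracin and adenosine deaminase. 35 nM [3H]DPCPX, 30 min at 25 °C, in duplicate. Nonspecific binding with 400 µM NECA.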

[6] = target: T5, Adenosine receptor A2b (Homo sapiens, UniProt P29275); test: Displacement of [3H]DPCPX from human adenosine A2B receptor expressed in HEK293 cells after 30 mins by beta scintillation counting; assay type: cell-based
T5 sequence (P29275 whole entry): T4 sequence (whole entry)
Summary of the method: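 HEK-293-A2B membranes (18 µg protein) in 50 mM Tris-HCl, 1 mM EDTA, 10 mM MgCl2, 0.1 mM benzamidine, 10 µg/mL bacitracin, 2 UI/mL adenosine deaminase, pH 6.5, with 35 nM [3H]DPCPX. Nonspecific binding with 400 µM NECA. Incubated 30 min at 25 °C, in duplicate. Six concentrations (10 nM-100 µM); IC50 by nonlinear regression, Ki by Cheng-Prusoff.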

[7] = target: T6, Adenosine receptor A3 (Homo sapiens) (UniProt P0DMS8); test: Displacement of [3H]NECA from human adenosine A3 receptor expressed in human HeLa cells at 10 uM after 180 mins by beta scintillation counting; assay type: cell-based
T6 sequence (whole entry): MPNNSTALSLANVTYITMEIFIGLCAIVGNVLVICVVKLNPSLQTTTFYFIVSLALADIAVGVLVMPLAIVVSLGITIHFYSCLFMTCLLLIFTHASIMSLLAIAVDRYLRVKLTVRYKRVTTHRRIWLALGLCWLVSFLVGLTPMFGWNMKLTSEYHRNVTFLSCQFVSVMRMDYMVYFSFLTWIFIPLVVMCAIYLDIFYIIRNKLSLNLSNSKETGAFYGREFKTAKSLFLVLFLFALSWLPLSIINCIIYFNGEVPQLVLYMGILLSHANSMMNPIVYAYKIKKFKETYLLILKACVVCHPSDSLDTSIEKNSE
Summary of the method: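 HeLa-A3 membranes (90 µg protein) in 50 mM Tris-HCl, 1 mM EDTA, 5 mM MgCl2, 2 UI/mL adenosine deaminase, pH 7.4. Test compound at 10 µM with 30 nM [3H]NECA, 180 min at 25 °C, in triplicate. Nonspecific binding with 100 µM (R)-PIA. Percent inhibition read after GF/B filtration.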

[8] = target: T3, Adenosine receptor A2a; test: Antagonist activity at human adenosine A2A receptor expressed in CHO cells assessed as inhibition of NECA-induced cAMP accumulation incubated for 15 mins prior to NECA-induction measured after 15 mins by enzyme immunoassay relative to control; assay type: functional, cell-based
Summary of the method: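 Stably transfected CHO cells grown with dialyzed FBS, washed in DMEM F-12 with 25 mM HEPES pH 7.4 and 30 μM rolipram. Antagonist preincubated 15 min, then NECA (0.1 nM-1 mM) added for a further 15 min. cAMP measured by enzyme immunoassay. NECA curves fitted to a sigmoidal equation; pKB derived from the EC50 shift at one antagonist concentration.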

| inhibition [1] | Ki [2] | inhibition [3] | Ki [4] | inhibition [5] | Ki [6] | inhibition [7] | pKb [8] | Compound |
| --- | --- | --- | --- | --- | --- | --- | --- | --- |
| 40% | – | > 70% | 398 nM | > 70% | 20000 nM | 16% | 6.1 | COc1cccc2cc(C(=O)NC3CCCCC3)c(=N)oc12 |
| > 70% | 398 nM | > 70% | 79.4 nM | > 70% | 316 nM | 33% | 6.59 | COc1cccc2cc(C(N)=O)c(=N)oc12 |
| > 70% | 3160 nM | > 70% | 398 nM | 47% | – | 20% | – | COc1cccc2cc(C(=O)NC3CCCC3)c(=N)oc12 |

The remaining lines, values behind:

| Compound | inhibition [1] | Ki [2] | inhibition [3] | Ki [4] | inhibition [5] | Ki [6] | inhibition [7] | pKb [8] |
| --- | --- | --- | --- | --- | --- | --- | --- | --- |
| COC(=O)/C(C#N)=C/c1cccc(OC)c1O | > 70% | 2510 nM | > 70% | 316 nM | > 70% | 1000 nM | 45% | – |
| COCCNC(=O)c1cc2cccc(OC)c2oc1=N | > 70% | 6310 nM | > 70% | 501 nM | 43% | – | 15% | – |
| COc1cccc2cc(C(=O)NCCCN3CCN(CCCNC(=O)c4cc5cccc(OC)c5oc4=N)CC3)c(=N)oc12 | > 70% | 2510 nM | > 70% | 316 nM | > 70% | 10000 nM | 20% | – |
| COc1cccc2cc(C(=O)NCCc3ccc(O)cc3)c(=N)oc12 | 35% | – | > 70% | 126 nM | > 70% | 631 nM | 30% | 6.54 |
| COc1cccc2cc(C(=O)NCCCOCCCCOCCCNC(=O)c3cc4cccc(OC)c4oc3=N)c(=N)oc12 | 30% | – | > 70% | 398 nM | 44% | – | 23% | 6.36 |
